Measurements from ChEMBL document CHEMBL3407438, “Discovery of potent, orally bioavailable, small-molecule inhibitors of WNT signaling from a cell-based pathway screen” (J Med Chem, 2015).
Calls of active or inactive are those of the source. The calls are words filed in the database; no cut-off is given here.

Legend:
[1] = Drug metabolism in human liver microsome at 10 uM after 30 mins by LC-MS analysis; assay type: ADME; details: liver microsomes, read-out: Drug metabolism
[2] = Dissociation constant, pKa of the compound; assay type: physicochemical
[3] = Cytotoxicity against human 7dF3 cells; assay type: cell-based
cells = assay type: cell-based; details: Homo sapiens, 7dF3
[4] = Apparent permeability in human Caco2 cells after 2 hrs by LC-MS/MS analysis; assay type: ADME, cell-based, Caco-2; details: caco-2, 2 h
[5] = Inhibition of WNT signaling in human T-Rex HEK293 Tet-O cells harboring constitutively active VP16-TCF in absence of beta-catenin after 4 days by luciferase reporter assay; assay type: cell-based; details: HEK293, 96 h
Outline: (§1)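 HEK293 T-Rex Tet-O cells stably carrying TCF-firefly luciferase-IRES-GFP reporter plus Tet-inducible cDNA (ΔN-LRP6, Dvl2, Axin-GID, ΔN-β-catenin or VP16-TCF4) introduced by FLP-FRT recombination; seeded from frozen at 40 000/well; day 3 compound added, eight concentrations 30 μM to 14 nM (final), with doxycycline hyclate; day 4 cells lysed, firefly luciferase luminescence read.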

Cytochrome P450 1A2 = target: T1, Cytochrome P450 1A2 (Homo sapiens, UniProt P05177); assay: Inhibition of CYP1A2 (unknown origin); assay type: ADME
T1 sequence (P05177 whole entry): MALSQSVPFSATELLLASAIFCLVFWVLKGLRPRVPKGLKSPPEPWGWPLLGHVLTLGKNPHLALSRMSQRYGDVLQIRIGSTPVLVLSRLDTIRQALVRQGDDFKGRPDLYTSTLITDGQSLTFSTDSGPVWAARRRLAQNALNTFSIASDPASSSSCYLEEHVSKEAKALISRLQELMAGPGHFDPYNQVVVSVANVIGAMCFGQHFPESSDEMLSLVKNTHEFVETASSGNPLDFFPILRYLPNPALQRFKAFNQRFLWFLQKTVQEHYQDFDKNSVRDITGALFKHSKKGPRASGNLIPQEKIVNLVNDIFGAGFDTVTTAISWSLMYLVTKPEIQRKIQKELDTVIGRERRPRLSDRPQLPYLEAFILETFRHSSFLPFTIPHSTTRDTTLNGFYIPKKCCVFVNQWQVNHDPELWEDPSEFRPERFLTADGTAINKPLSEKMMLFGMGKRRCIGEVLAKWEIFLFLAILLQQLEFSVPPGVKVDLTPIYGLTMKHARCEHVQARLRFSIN

Cytochrome P450 2C9 = Cytochrome P450 2C9 (Homo sapiens, UniProt P11712); assay: Inhibition of CYP2C9 (unknown origin); assay type: ADME; details: human
Cytochrome P450 2C8 = target: T2, Cytochrome P450 2C8 (Homo sapiens, UniProt P10632); assay: Inhibition of CYP2C8 (unknown origin); assay type: ADME
T2 sequence (P10632 whole entry): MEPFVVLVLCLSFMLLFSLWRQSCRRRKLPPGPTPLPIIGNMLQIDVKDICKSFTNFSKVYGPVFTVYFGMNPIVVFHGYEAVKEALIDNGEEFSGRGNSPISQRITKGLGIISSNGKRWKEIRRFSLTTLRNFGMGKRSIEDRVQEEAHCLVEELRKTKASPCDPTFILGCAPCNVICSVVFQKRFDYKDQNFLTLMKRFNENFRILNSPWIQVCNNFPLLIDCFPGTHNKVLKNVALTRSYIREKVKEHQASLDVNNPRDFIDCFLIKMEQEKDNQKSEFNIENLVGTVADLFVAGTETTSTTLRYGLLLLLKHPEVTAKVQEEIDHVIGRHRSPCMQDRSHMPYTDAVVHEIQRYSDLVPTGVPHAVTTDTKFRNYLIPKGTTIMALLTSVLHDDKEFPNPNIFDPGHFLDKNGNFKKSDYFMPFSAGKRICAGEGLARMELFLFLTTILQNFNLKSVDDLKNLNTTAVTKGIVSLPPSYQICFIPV

[6] = Inhibition of WNT signaling in human T-Rex HEK293 Tet-O cells harboring constitutively active deltaN-LRP6 after 4 days by luciferase reporter assay; assay type: cell-based; details: HEK293, 96 h; outline: as §1
Cytochrome P450 3A4 = Cytochrome P450 3A4 (Homo sapiens, UniProt P08684); assay: Inhibition of CYP3A4 (unknown origin); assay type: ADME
[7] = target: Voltage-gated inwardly rectifying potassium channel KCNH2 (Homo sapiens, UniProt Q12809); assay: Inhibition of human ERG
[8] = Inhibition of WNT signaling in human T-Rex HEK293 Tet-O cells harboring Dvl2 after 4 days by luciferase reporter assay; assay type: cell-based; details: HEK293, 96 h; outline: as §1
Cytochrome P450 2C19 = Cytochrome P450 2C19 (Homo sapiens, UniProt P33261); assay: Inhibition of CYP2C19 (unknown origin); assay type: ADME
[9] = Inhibition of WNT signaling in human 7dF3 cells preincubated at 20 uM for 2 hrs before beta-estradiol addition measured after 24 hrs by luciferase reporter assay; assay type: cell-based
[10] = Inhibition of WNT signaling in human T-Rex HEK293 Tet-O cells harboring dominant negative form of Axin GSK3beta-interacting domain after 4 days by luciferase reporter assay; assay type: cell-based; details: HEK293, 96 h; outline: as §1
[11] = Aqueous solubility of the compound; assay type: physicochemical; details: buffer
[12] = Inhibition of WNT signaling in human T-Rex HEK293 Tet-O cells harboring degradation resistant form of beta-catenin after 4 days by luciferase reporter assay; assay type: cell-based; details: HEK293, 96 h; outline: as §1
[13] = Drug metabolism in mouse liver microsome at 10 uM after 30 mins by LC-MS analysis; assay type: ADME; details: liver microsomes, read-out: Drug metabolism
Cytochrome P450 2D6 = Cytochrome P450 2D6 (Homo sapiens, UniProt P10635); assay: Inhibition of CYP2D6 (unknown origin); assay type: ADME
Sequence of Cytochrome P450 2D6 (P10635 whole entry): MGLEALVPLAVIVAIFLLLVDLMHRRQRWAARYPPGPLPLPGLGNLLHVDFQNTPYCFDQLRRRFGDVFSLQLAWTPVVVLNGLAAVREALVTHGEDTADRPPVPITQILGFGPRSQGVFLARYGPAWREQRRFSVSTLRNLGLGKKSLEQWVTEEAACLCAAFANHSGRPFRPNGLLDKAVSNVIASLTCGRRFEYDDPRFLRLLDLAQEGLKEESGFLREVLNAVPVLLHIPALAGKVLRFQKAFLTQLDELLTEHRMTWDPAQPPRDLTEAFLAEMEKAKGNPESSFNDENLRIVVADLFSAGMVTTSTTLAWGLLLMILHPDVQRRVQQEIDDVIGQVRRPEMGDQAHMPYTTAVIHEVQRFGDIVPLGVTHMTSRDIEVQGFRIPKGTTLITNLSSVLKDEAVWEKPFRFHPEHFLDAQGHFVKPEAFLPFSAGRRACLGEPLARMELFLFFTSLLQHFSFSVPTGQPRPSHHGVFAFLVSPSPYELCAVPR

Sequence of Cytochrome P450 3A4 (P08684 whole entry): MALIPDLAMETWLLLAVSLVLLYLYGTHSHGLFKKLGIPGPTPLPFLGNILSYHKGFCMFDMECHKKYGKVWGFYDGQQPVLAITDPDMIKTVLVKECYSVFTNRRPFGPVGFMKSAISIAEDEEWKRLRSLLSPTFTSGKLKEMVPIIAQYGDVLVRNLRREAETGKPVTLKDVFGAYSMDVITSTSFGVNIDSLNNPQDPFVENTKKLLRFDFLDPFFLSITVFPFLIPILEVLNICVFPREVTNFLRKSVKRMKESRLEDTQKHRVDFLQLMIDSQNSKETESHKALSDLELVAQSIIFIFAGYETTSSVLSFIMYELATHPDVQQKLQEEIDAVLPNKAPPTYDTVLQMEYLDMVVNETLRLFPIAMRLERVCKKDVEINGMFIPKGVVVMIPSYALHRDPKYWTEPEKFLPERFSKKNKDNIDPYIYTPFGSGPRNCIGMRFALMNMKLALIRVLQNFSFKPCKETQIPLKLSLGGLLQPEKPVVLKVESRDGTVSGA
Sequence of Cytochrome P450 2C9 (P11712 whole entry): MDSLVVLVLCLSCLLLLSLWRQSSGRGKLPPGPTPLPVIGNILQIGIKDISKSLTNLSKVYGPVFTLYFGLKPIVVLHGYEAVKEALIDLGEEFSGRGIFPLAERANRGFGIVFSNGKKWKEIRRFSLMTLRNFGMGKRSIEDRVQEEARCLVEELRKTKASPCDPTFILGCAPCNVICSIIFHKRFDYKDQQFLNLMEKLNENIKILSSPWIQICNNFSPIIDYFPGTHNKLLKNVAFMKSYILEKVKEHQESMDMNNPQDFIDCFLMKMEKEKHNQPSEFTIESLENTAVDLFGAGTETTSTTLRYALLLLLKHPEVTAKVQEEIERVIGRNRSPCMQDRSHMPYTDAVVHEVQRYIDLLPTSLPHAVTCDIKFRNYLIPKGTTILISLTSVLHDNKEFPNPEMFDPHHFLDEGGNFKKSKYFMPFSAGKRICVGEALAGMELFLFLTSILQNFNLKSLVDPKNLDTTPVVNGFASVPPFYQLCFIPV
Sequence of Cytochrome P450 2C19 (P33261 whole entry): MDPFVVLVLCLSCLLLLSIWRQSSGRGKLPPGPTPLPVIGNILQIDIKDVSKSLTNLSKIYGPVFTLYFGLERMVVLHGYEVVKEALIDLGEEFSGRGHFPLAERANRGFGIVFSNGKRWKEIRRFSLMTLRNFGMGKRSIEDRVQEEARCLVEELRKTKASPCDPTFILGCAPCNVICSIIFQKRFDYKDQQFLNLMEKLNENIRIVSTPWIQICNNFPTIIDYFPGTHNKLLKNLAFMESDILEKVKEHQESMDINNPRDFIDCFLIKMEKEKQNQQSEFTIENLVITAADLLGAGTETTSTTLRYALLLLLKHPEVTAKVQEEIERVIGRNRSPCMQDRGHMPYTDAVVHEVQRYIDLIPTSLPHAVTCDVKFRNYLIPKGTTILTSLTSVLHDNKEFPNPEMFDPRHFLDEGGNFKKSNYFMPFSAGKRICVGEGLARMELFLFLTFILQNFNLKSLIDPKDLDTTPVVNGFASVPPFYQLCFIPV
Sequence of Voltage-gated inwardly rectifying potassium channel KCNH2 (Q12809 whole entry): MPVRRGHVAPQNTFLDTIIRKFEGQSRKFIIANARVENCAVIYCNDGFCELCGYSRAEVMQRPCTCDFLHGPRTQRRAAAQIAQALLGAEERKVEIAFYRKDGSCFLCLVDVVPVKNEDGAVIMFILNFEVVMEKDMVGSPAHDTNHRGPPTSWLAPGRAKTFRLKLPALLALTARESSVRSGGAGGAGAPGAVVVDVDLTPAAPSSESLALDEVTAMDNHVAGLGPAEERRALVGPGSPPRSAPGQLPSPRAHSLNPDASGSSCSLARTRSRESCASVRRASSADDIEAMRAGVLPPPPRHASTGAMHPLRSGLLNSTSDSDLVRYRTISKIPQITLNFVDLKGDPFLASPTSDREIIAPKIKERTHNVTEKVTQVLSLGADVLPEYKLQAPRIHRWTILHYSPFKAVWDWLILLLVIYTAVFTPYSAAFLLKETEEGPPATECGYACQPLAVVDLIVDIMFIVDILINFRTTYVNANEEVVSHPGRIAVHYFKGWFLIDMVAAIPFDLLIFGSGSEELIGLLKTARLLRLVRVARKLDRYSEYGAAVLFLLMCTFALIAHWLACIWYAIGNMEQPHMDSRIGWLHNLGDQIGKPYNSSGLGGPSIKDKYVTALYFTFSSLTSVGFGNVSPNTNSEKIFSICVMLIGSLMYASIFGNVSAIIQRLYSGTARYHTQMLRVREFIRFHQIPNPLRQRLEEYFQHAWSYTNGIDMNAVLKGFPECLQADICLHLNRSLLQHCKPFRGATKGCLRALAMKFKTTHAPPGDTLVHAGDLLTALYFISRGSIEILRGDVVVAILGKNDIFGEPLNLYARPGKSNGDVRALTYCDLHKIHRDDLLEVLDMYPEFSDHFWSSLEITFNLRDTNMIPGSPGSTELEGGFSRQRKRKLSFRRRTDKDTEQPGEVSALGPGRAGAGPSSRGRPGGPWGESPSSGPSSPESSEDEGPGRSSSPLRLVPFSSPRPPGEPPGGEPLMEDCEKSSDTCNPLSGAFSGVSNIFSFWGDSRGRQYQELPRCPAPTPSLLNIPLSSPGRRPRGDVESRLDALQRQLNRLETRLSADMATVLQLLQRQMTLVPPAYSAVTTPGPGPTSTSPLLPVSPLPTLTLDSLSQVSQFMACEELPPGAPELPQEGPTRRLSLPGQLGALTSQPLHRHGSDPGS

metabolised at 0.5 h, 10 µM [1]: 22%
pKa [2]: 3.5
IC50 (cells): 1.76 µM
Papp [4]: 360 nm/s
IC50 [5]: 7.61 µM
inhibition (INH) (Cytochrome P450 1A2): Not Active
inhibition (INH) (Cytochrome P450 2C9): Not Active
inhibition (INH) (Cytochrome P450 2C8): Not Active
IC50 [6]: 0.91 µM
IC50 (Cytochrome P450 3A4): 7 µM
IC50 [8]: 1.2 µM
inhibition (INH) (Cytochrome P450 2C19): Not Active
IC50 [10]: 1.5 µM
solubility [11]: > 1 mg/mL
IC50 [12]: 2.73 µM
metabolised at 0.5 h, 10 µM [13]: 41%
inhibition (INH) (Cytochrome P450 2D6): Not Active
SMILES: NC(=O)C1CCN(c2c(Cl)cncc2Cl)CC1
Activity [3]: Non-toxic
IC50 [7]: > 10 µM
inhibition [9]: Active
